# High-throughput results as filed in PubChem BioAssay.
# MrgX1 allo act – human MrgX1 positive allosteric modulation, primary screen. Q96LB2. B-score at 10 µM. AID 588675. MrgX1-HEK293, Fluo-4 calcium flux, FDSS; stronger effect = higher value. hit rate 0.63% among 310,000;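 active means plate-corrected calcium response at least 3 library SD above typical, normal starting fluorescence, not activating the receptor alone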;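 further: compound read alongside a low EC10 to EC30 dose of BAM8-22 agonist; peak minus trough fluorescence over baseline measured at the second addition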
# Target sequence (Q96LB2 whole entry, looked up): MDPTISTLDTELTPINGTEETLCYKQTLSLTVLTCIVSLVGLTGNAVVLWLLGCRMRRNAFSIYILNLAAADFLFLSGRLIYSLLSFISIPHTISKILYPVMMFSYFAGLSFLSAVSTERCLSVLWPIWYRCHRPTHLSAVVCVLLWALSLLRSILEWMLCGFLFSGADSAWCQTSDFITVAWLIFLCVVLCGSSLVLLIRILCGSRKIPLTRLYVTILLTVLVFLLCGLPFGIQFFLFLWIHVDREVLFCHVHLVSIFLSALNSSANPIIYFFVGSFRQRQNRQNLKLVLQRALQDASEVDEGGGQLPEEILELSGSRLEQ
# RGS4 block – human RGS4 inhibition | P49798 | HEK293 M3R/RGS4 inducible, Fluo-4 calcium flux; stronger effect = higher value; triggered by carbachol at its EC20 | B-score at 10 µM | hit rate 0.45% among 310,000;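 active means B-score, a plate-corrected calcium signal, over three deviations above library mean, with baseline fluorescence within five deviations of library mean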;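 further: RGS4 expression induced by doxycycline in cells with stable M3 receptor; B-score is computed from the integrated fluorescence ratio over baseline after carbachol; higher B-score means a larger calcium signal and so more RGS4 inhibition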
# Target sequence (P49798 whole entry, looked up): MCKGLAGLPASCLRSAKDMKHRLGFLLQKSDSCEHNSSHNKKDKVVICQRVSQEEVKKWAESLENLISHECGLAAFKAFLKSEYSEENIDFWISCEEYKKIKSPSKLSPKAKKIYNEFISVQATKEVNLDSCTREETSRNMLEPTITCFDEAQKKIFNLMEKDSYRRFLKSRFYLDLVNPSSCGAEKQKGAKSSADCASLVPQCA
# MrgX1 agonist – agonists of human MrgX1 receptor | Q96LB2 | B-score at 10 µM | MrgX1-HEK293 cells, Fluo-4 calcium fluorescence, agonist mode; stronger effect = higher value | hit rate 0.44% among 310,000;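 active means calcium response B-score plate-corrected fluorescence ratio at least 3 library SD, with starting fluorescence B-score inside 5 SD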
#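 Material: MrgX1-expressing HEK293 cells; input: 15,000 cells per well; doses: test compound given as first of three sequential additions; schedule: overnight plating before 1 h dye loading; technique: Fluo-4 NW calcium-flux fluorescence, kinetic read; evaluation: baseline-normalised fluorescence change ratio, B-scored; control set: plate-wise positive and negative controls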
# RGS4 pot – RGS4 potentiation or activation; B-score at 10 µM; HEK293 M3R/inducible RGS4, carbachol calcium flux Fluo4; stronger effect = lower value; hit rate 0.92% among 310,000;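 active means B-score of the integrated calcium signal more than 4 SD below the library mean, with starting fluorescence not abnormally high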;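 further: negative B-score means reduced calcium response which marks RGS4 activation or potentiation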
#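 Detection: kinetic calcium fluorescence imaging with Fluo4-AM dye, 2 µM / Material: HEK293 cells with stable M3R and inducible RGS4 / Schedule: recording 10 s baseline at 1 Hz, 100 s post-agonist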
# MrgX1 antag – human MrgX1 receptor antagonism, primary screen | Q96LB2 | MRGX1-HEK293 calcium flux, Fluo-4, BAM8-22 antagonism; stronger effect = lower value | B-score at 10 µM | hit rate 1.3% among 310,000;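 active means calcium-response B-score plate-corrected more than 3 library SD below zero, starting fluorescence within 5 deviations, no agonist response on first addition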;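 further: peak minus trough fluorescence over baseline after final BAM8-22 challenge near maximal dose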
# MrgX1 antag conf – human MrgX1 receptor antagonism, re-confirmation screen; shares compounds with MrgX1 antag; MrgX1-HEK293, BAM8-22 calcium flux, Fluo-4; stronger effect = lower value; remaining BAM8-22 calcium response % of control (stronger effect = lower value), % at 10 µM; hit rate 19% among 2,300; AID 602420;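 active means remaining agonist calcium response no higher than 100% minus 3 SD of agonist-only control wells, with starting fluorescence near control levels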;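 further: agonist BAM8-22 given at a near maximal EC90 to ECmax level; peak minus minimum fluorescence divided by baseline after agonist addition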
# HEK293 Ca flux – MrgX1 antagonist counter-screen hit in parental HEK293 cells; shares compounds with MrgX1 antag; Fluo-4 calcium fluorescence, FDSS; hit rate 2% among 4,000; fluorescence ratio F(max-min)/F0 at 10 µM;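 active means duplicate-averaged calcium fluorescence ratio at least three times the standard deviation of buffer wells, a nonspecific response in parental cells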
# HEK293 Ca counter – MrgX1 allosteric activator counter-screen hit in parental HEK293 cells | shares compounds with MrgX1 antag | AID 624114 | fluorescence ratio F(max-min)/F0 at 10 µM | parental HEK293 calcium flux, Fluo-4 fluorescence ratio; stronger effect = higher value | hit rate 0.4% among 4,000;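 active means calcium fluorescence ratio, averaged over duplicates, at least 3 SD of the buffer-well ratio, meaning a nonspecific response in receptor-free cells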;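 further: untransfected parental HEK293 lacking MrgX1 used as counterscreen for MrgX1 allosteric activators; fluorescence change taken during the second addition on a kinetic imager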
# HEK293 Ca cntr2 – counter-screen for MrgX1 activators: effect in parental HEK293 cells | Fluo-4 calcium fluorescence (FDSS); stronger effect = higher value | shares compounds with MrgX1 antag | fluorescence ratio F(max-min)/F0 at 10 µM | hit rate 8.7% among 4,000;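 active means calcium fluorescence ratio at least three times the spread of buffer wells, meaning a non-specific response in parental cells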
# * hit, by the source's call; i = inactive; . = no result given. Most compounds without a hit are left out; they make up all but 3.5% or so of the library.
SMILES,MrgX1 allo act,RGS4 block,MrgX1 agonist,RGS4 pot,MrgX1 antag,MrgX1 antag conf,HEK293 Ca flux,HEK293 Ca counter,HEK293 Ca cntr2
Cc1nnc(NC(=O)CSc2nnc(CCc3nc4ccccc4[nH]3)n2C)s1,i,i,i,i,-4.56*,i,i,i,i
Cc1nc2cc(-c3cccs3)[nH]n2c(=O)c1C,i,i,i,i,-5.2*,i,i,i,i
Cc1ccc(NC(=O)NC2CCCc3ccccc32)cc1 (stereo unspecified),i,i,i,i,-5.27*,i,i,i,i
CN(CCC1CCOCC1)C(=O)CC1C(=O)NCCN1Cc1c(F)cccc1Cl (stereo unspecified),i,i,i,i,i,.,.,.,.
O=C(CNCc1ccccc1)NCCCN1CCCC1=O,i,i,i,i,i,.,.,.,.
Cc1c(C=O)c2ccccn2c1C(=O)c1ccccc1,i,i,i,i,i,.,.,.,.
C=CCN1C(=O)c2ccc(C(=O)Nc3ccccn3)cc2C1=O,i,i,i,i,i,.,.,.,.
CCOC(=O)c1ccc(NC(=O)CN2CCN(C(=O)C3CCCO3)CC2)cc1 (stereo unspecified),i,i,i,i,-6.33*,i,i,i,i
Cc1ccc(NC(=O)CCNS(=O)(=O)c2ccccc2)cc1S(=O)(=O)N1CCOCC1,i,i,i,i,-6.67*,i,i,i,i
C=CCn1c(CC(=O)OC)csc1=Nc1ccc(C(C)=O)cc1,i,i,i,i,-5.19*,i,i,i,i
CN(C(=O)COC(=O)c1cccnc1Nc1cccc(C(F)(F)F)c1)C1CCS(=O)(=O)C1 (stereo unspecified),i,i,i,i,-5.74*,i,i,i,i
CCC(C(=O)NCCCN1CC(C)CC(C)C1)n1ncn2c(cc3occc32)c1=O (stereo unspecified),i,i,i,i,i,.,.,.,.
O=C(Nc1ccc(N2CCOCC2)cc1)c1ccc2nc(-c3ccco3)c(-c3ccco3)nc2c1,i,i,i,i,i,.,.,.,.
CCOC(=O)c1cnc2ccc(C(=O)OC)cc2c1Nc1ccc(C(=O)O)cc1,i,i,i,i,i,.,.,.,.
O=C(N/N=C/c1ccc(OC2CSC2)cc1)c1ccccc1,i,i,i,i,i,.,.,.,.
O=C(NCc1ccccc1Cl)c1nnc(CS(=O)(=O)c2ccccc2)o1,i,i,i,i,i,.,.,.,.
CC1=CC(=O)C(C(C)C)=C/C1=N/OS(=O)(=O)c1ccccc1,i,i,i,-8.18*,-14.2*,i,i,i,i
NC(=S)N/N=C1\CCOc2ccc(F)cc21,i,i,i,i,i,.,.,.,.
CCN(CC)S(=O)(=O)c1ccc(OC(C)C)nc1,i,i,i,i,-5.89*,i,i,i,i
CCOc1ccc(C(C)=O)cc1CN1C(=O)NC2(CCCCCCC2)C1=O,i,i,i,i,i,.,.,.,.
O=C(O)CCCC(=O)Nc1ccccc1C(=O)O,i,i,i,i,-6.44*,i,i,i,i
Cc1nn(C(C)C(=O)NCCc2cccs2)c(=O)c2nn(-c3ccccc3)c(C)c12 (stereo unspecified),i,i,i,i,i,.,.,.,.
Cc1ccc(S(=O)(=O)Nc2cc(C(=O)Nc3cc(C)cc(C)c3)ccc2Cl)cc1,i,i,i,i,i,.,.,.,.
CCOc1ccc(NC(=O)CN2CCN(C(=O)C3CCCO3)CC2)cc1 (stereo unspecified),i,i,i,i,i,.,.,.,.
CC(/C=C1\SC(=S)N(C(C(=O)O)c2ccccc2)C1=O)=C\c1ccccc1 (stereo unspecified),i,i,i,-7.36*,-14.3*,i,i,i,i
SMILES,MrgX1 allo act,RGS4 block,MrgX1 agonist,RGS4 pot,MrgX1 antag,MrgX1 antag conf,HEK293 Ca flux,HEK293 Ca counter,HEK293 Ca cntr2
CCOC(=O)Cc1csc(NC(=O)c2sc3nc4cc(C)ccc4cc3c2N)n1,i,i,i,i,-6.4*,i,i,i,i
Cc1nn(-c2nnc(NC3CCCCC3)nn2)c(C)c1Br,i,i,i,i,-4.52*,i,i,i,i
CC(=O)c1cccc(NC(=O)Oc2ccccc2)c1,i,i,i,i,-7.77*,i,i,i,i
CCOC(=O)c1sc2cc([N+](=O)[O-])cc(SCC(C)C)c2c1N,i,i,i,i,-10*,i,0.598*,i,i
CN(C)c1ccc(C2N(c3ccc(Cl)cc3)C(=O)C3CCCN32)cc1 (stereo unspecified),i,i,i,i,-6.01*,i,i,i,i
CC(C)[C@H](NC(=O)c1ccccc1Cl)C(=O)OCc1cc([N+](=O)[O-])cc2c1OCOC2,i,i,i,i,i,.,.,.,.
Cn1nccc1C(=O)N1CCc2c([nH]c3ccccc23)C1c1ccc(F)cc1 (stereo unspecified),i,i,i,i,-7.28*,i,i,i,i
COc1ccc(C2C=C(C34CC5CC(CC(C5)C3)C4)NC(=S)N2)cc1 (stereo unspecified),i,i,i,i,i,.,.,.,.
CC(C)Oc1ccc(C(=O)Nc2nnc(SCC(=O)N3CCOCC3)s2)cc1,i,i,i,i,-4.9*,i,i,i,i
Cc1ccc(S(=O)(=O)N2CCOCC2)cc1C(=O)NC1CCSc2ccccc21 (stereo unspecified),i,i,i,i,i,.,.,.,.
COc1ccc(NC(=O)CSc2nc(=O)n(CCN3CCOCC3)c3c2CCC3)c(OC)c1,i,i,i,i,-7.61*,i,i,i,i
Fc1ccc(CN2CCSCC2)cc1F,i,i,i,i,-4.54*,i,i,i,i
Cc1ccn(CC(=O)N2CCCC(N3CCN(Cc4ccc5c(c4)OCO5)CC3)C2)n1 (stereo unspecified),i,i,i,i,i,.,.,.,.
CCSc1ccc([C@@H]2[C@@H]3C(=O)N(CC)C(=O)[C@@H]3[C@]3(C(=O)OC)CCCN23)cc1,i,i,i,i,i,.,.,.,.
